# Only some compounds are listed: those with a hit (about 1.6% of all), similar ones and a draw of the others.
# SR-BI DiI-HDL act: activators of SR-BI mediated HDL lipid uptake | CHO ldlA[mSR-BI] cells, DiI-HDL uptake fluorescence, 3 h; 100 = double the neutral-control signal | activation, % at 12.5 µM | 320,000 compounds, 0.096% hits | AID 504775;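 active = mean replicate activation of at least 60% and every replicate at or above 60%; inconclusive = mean or all-replicate condition met, but not both; inactive = mean below 60% and not all replicates reaching 60%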;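 also: 0% = median plate neutral-control signal and 100% = twice that signal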
#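 System: CHO ldlA[mSR-BI] cells / Medium: HEPES-buffered (25 mM, pH 7.4) F12 plus 0.5% BSA / Probe or stimulus: labelled HDL, 10 µg/mL / Doses: single compound concentration, delivered by pin transfer / Schedule: 3 h, 37 °C / Measured by: DiI fluorescence, bottom read / Measure: cell-associated DiI fluorescence as measure of HDL uptake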
# SR-BI HDL uptake: mouse SR-BI HDL lipid transfer inhibition; ldlA[mSR-BI] CHO cells, DiI-HDL uptake fluorescence, 3 h; inhibition, % at 12.5 µM; 320,000 compounds, 0.96% hits; AID 488896;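 active = mean replicate inhibition of at least 70% and a set share of replicates each scoring 70 or more; inconclusive = meets just one of the two criteria; inactive = fails both criteria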;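 also: 0% = median of neutral control wells and 100% = median of positive control wells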
# Target sequence (Q61009 whole entry, looked up): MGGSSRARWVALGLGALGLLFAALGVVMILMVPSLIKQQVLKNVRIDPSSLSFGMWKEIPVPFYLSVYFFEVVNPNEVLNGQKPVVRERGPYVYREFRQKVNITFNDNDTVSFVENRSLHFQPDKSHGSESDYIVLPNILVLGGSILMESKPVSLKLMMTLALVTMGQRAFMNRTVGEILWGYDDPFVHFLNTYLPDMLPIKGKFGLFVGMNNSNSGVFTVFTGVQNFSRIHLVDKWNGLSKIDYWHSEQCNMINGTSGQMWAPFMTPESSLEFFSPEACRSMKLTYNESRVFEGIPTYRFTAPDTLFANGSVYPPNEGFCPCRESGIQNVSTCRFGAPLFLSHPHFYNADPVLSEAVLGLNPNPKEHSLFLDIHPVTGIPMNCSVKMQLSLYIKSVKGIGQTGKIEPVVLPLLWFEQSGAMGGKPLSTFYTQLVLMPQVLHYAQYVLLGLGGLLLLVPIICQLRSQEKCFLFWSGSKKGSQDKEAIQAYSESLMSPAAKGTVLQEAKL
# Bfl-1 A1 inh: inhibitors of the anti-apoptotic protein A1, read as caspase activation; MEF A1-2A-BIM cells, Caspase-Glo 3/7 luminescence, 3 h; percent of clofoctol response, vehicle zero; caspase activation, % (test concentration not listed); 330,000 compounds, 0.066% hits; AID 2462;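 active = over half of replicate activation scores above 10%, or exactly half above 10 with the replicate mean above 10; inconclusive = replicate mean below 10 yet half the replicates above 10; inactive = over half of replicates below 10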
# H9c2 TAG inh: inhibitors of triacylglycerol accumulation; inhibition, % at 12.5 µM; AID 651582; H9c2 cells, Nile Red lipid (TAG) fluorescence; cells loaded with 200 µM oleic acid; 230,000 compounds, 0.66% hits;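 active = pattern-corrected inhibition of lipid staining of at least 50% with the nuclear-stain viability signal not falling by more than 50%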;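 also: 0% = DMSO wells and 100% = triacsin C control wells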
# Vif inh: blocks HIV Vif function | AID 602346 | inhibition, % at 7.49 µM | 340,000 compounds, 0.35% hits | HEK293T cells, Vif self-association by quenched fluorescence, imaging, 24 h; in the data active = inhibition above about 50%, passing the limit was not always enough; inconclusive = no clear call, values can overlap the other calls; inactive = below about 31%
# Starred values were filed as active, the others as inactive; ? = inconclusive; . = no result given.
SMILES,SR-BI DiI-HDL act,SR-BI HDL uptake,Bfl-1 A1 inh,H9c2 TAG inh,Vif inh
O=C(Nc1ccc2c(c1)COC2=O)c1ccc(Cl)c(Cl)c1,-72,72*,-1,1,-6
Cc1ccc([N+](=O)[O-])cc1N=Nc1c(C)[nH]n(C(N)=S)c1=O,2,-2,0,.,-4
CC(=O)c1cccn1S(=O)(=O)c1ccccc1,11,-11,1,.,-8
CNc1nc(NC)c2cn[nH]c2n1,-5,5,.,8,32
O=C1CN(C(=O)COC(=O)CCC(=O)c2ccc(F)cc2)c2ccccc2N1,12,-12,1,7,3
O=C(Cn1nnc(-c2ccccc2)n1)NCC(=O)Nc1ccc(F)c(F)c1F,2,-2,0,7,-5
COc1ccccc1C(CNC(=O)CCNC(=O)c1ccccc1Cl)N1CCCC1 (configuration not stated),56,-56,0,-9,3
COc1ccc(-c2ccc(C(=O)Nc3cccc(C(C)=O)c3)c3occc23)c(C)c1,.,.,.,-5,-17
O=[N+]([O-])c1ccc(-c2nc(Nc3cccc(O)c3)c3ccccc3n2)cc1,-72,72*,0,.,-13
Oc1ccccc1Nc1nc(-c2ccccc2O)nc2ccccc12,-93,93*,2,.,-4
C[C@@H]1CN([C@@H](C)CO)C(=O)c2cc(NS(C)(=O)=O)ccc2O[C@@H]1CN(C)Cc1ccc(C(F)(F)F)cc1,2,-2,.,13,-2
O=C(N/N=C/c1ccccn1)c1ccc(NC(=O)c2cccc([N+](=O)[O-])c2)cc1,-82,82*,-1,.,0
O=C1NC(Cc2ccc(O)cc2)c2nc3ccc(Br)cc3c(=O)n2-c2ncccc21 (configuration not stated),.,.,.,15,?
O=C1/C(=C/c2ccc(N3CCCC3)cc2)NC(=S)N1C1CC1,-68,68,0,.,54*
COc1cc(/C=C2\SC(=Nc3ccccc3OC)NC2=O)ccc1O,-63,63,1,.,8
CCCn1c(=O)[nH]c(=O)c2c1nc(-c1cc([N+](=O)[O-])ccc1Cl)n2CCOC,-13,13,2,.,65*
Cc1ccc(-n2c(SCC(=O)Nc3ccc4c(c3)OCO4)nnc2-c2cccs2)cc1,-60,60,-1,.,76*
O=c1c(N=Nc2ccc(O)cc2)c(-c2ccccc2)[nH]n1-c1ccc([N+](=O)[O-])cc1,-107,107*,0,88*,-10
O=C(O)c1cccc(S(=O)(=O)N2CCC(n3nnc4cc(C(F)(F)F)ccc43)CC2)c1,13,-13,0,.,15
CSc1ncccc1C(=O)Nc1nc2c(C)cccc2s1,-73,73*,0,9,.
COc1ccc(C(=O)Nc2ccc(NC(=O)c3cccc(F)c3)cn2)cc1,-76,76*,-1,.,-19
COC(=O)c1ccc(COc2ccc(C)cc2[N+](=O)[O-])o1,-9,9,-1,-6,-5
CC(C)(C)c1ccc(-c2csc(NNC3=NCCCCC3)n2)cc1,-56,56,0,.,-6
COc1ccc(C(=O)N[C@H](C(=O)NC2CCCCC2)C(C)C)cc1,-3,3,0,-19,6
CN1CCSc2ccc(C(=O)Nc3ccc(Cl)cc3)cc21,.,.,-1,-4,-14
SMILES,SR-BI DiI-HDL act,SR-BI HDL uptake,Bfl-1 A1 inh,H9c2 TAG inh,Vif inh
O=C(CCl)N=c1sccn1Cc1ccc(Cl)cc1Cl,8,-8,3,59*,3
COc1cccc(C(=O)Oc2c(Br)cc(Br)cc2/C=N/NC(=O)c2cc(C)[nH]n2)c1,-103,103*,0,19,.
Cc1cc(-c2nnc(SCC(=O)Nc3ccc(Br)cc3F)n2N)n[nH]1,6,-6,1,.,3
COc1ccc(-c2coc3c(C(=O)Nc4cccc(C(C)=O)c4)cccc23)c(C)c1,.,.,.,-16,150*
CCOc1ccc(CNC(=O)CCCc2cn(C)c3ccccc23)cc1,-85,85*,-1,.,1
O=C(/C=C/c1ccco1)Nc1ccc(Oc2ccc(Cl)cc2)cc1,-18,18,-1,.,63*

# Source: PubChem
